Screening data deposited in PubChem by several laboratories.
Compounds with a hit are over-represented: about 2.5% of the library has one in this group of screens.
PGE2 EP2 inh – blocks the human prostaglandin E2 receptor EP2; P43116; C6 glioma cells expressing human EP2, cAMP TR-FRET; cells stimulated with saturating PGE2; inhibition, % at 25 µM; hit rate 0.52% among 260,000; AID 1422;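 active = percent inhibition above 40 after rounding to a whole number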;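 note: rat C6 glioma host cells with rolipram phosphodiesterase inhibitor present; the protocol text gives 20 µM as final concentration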
PfGluPho inh – PfG6PD (Plasmodium falciparum) enzyme inhibition; PfGluPho enzyme, NADPH resazurin-diaphorase fluorescence; inhibition, % at 20 µM; hit rate 0.78% among 350,000;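 active = inhibition reaching at least a set limit at 20 µM in the primary screen, cut at about 59% in these data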;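 note: 0% = DMSO wells with substrate and 100% = DMSO wells lacking glucose-6-phosphate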
EP2 mod – modulates human prostaglandin E2 receptor EP2 signaling; P43116; EP2-expressing cells, cAMP HTRF FRET, PGE2 co-stimulation; induction, % at 25 µM; hit rate 0.83% among 260,000; AID 940;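 active = compounds whose cAMP rise, as percent of the full-agonist control response, exceeds 60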;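 note: rat C6 glioma line stably carrying human EP2 under a CMV promoter; the protocol text gives 20 µM as final concentration; 100% = response of wells given 1 µM PGE2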
PHOSPHO1 block – PHOSPHO1 (human) inhibition. hit rate 1.1% among 290,000. recombinant PHOSPHO1, absorbance phosphatase assay. inhibition, % at 13.3 µM; in the data active = inhibition above about 60%
Target sequence (Q8TCT1 whole entry, looked up): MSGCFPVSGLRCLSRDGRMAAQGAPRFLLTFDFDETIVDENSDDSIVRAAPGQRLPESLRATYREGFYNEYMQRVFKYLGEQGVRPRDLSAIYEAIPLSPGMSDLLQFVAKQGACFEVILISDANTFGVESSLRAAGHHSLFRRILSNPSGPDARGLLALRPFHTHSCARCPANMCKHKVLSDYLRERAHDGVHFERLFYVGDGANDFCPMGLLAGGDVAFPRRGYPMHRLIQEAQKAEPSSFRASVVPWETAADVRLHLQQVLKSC
HKDC1 inh – HKDC1 (human) hexokinase inhibition; Q2TB90; recombinant HKDC1, G6PDH/diaphorase resazurin coupled fluorescence; hit rate 0.16% among 340,000; inhibition, % at 20 µM;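 active = inhibition above about 35% when tested at 20 µM, limit read from the data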;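 note: plate controls were DMSO wells with enzyme for no effect and DMSO wells lacking enzyme for full effect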
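Assay system: recombinant HKDC1 hexokinase; detection: coupled resazurin fluorescence, excitation 525 nm, emission 613 nm; benchmarks: DMSO-plus-enzyme-mix negative control, buffer-substituted positive control; compound dosing: single 20 µM dose; schedule: 90 min at room temperature in dark; also added: glucose plus 1 mM ATP as hexokinase substrates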
Tb hexokinase – T. brucei hexokinase 1 inhibition | recombinant TbHK1, G6PDH-coupled NADH A340 | inhibition, % at 10 µM | hit rate 0.11% among 220,000;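 active = inhibition of 50% or more in the single-dose primary screen; inactive = inhibition below 50%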
An asterisk follows results filed as active; / = no result shown.

SMILES	PGE2 EP2 inh	PfGluPho inh	EP2 mod	PHOSPHO1 block	HKDC1 inh	Tb hexokinase
O=S(=O)(c1ccc(S(=O)(=O)N2CCN(c3ccc(F)cc3)CC2)cc1)N1CCCC1	11.0	/	-23.7	/	/	/
COc1cccc(C2(NC(=O)c3cc4ncc(C(C)=O)c(C)n4n3)CCCC2)c1	8.7	/	-1.3	/	/	/
Cc1cc(C)n2nc(-c3ccc(Br)cc3)cc2n1	/	41.8	/	-2.6	2.4	/
NC(=O)CSc1nc2cc(Cl)ccc2s1	12.7	/	-44.4	/	/	/
Cc1cc(NCCCN(C)C)c2ccccc2n1	8.8	/	-43.9	/	/	/
CCOC(=O)c1c(-c2ccc(C)c(C)c2)csc1NC(=O)COC	9.0	/	92.9*	/	/	/
N/C(=N\OC(=O)COc1ccc2ccccc2c1Br)c1cccnc1	23.3	/	58.9	17.9	/	-0.3
Nc1cc2c3c(cccc3c1)C(=O)N(CCN1CCCC1)C2=O	20.7	2.2	-47.0	1.0	-5.0	-28.0
COc1cc(C)c(C2C(C#N)=C(N)OC3=C2C(=O)CC(C)(C)C3)cc1C(C)C (stereo not drawn)	8.3	/	15.2	/	/	/
COC(=O)C(C)Sc1n[nH]c(=S)s1 (stereo not drawn)	2.1	19.4	16.9	102.3*	-5.8	-7.4
Cc1cc([N+](=O)[O-])nn1CC(=O)NNC(=S)Nc1ccc([N+](=O)[O-])cc1	10.7	1.1	-4.7	58.0	-16.4	-12.9
N=C1/C(=C\c2ccc(-c3cccc(C(=O)O)c3)o2)C(=O)N=C2SC=C(c3ccccc3)N12	59.0*	-12.8	-49.8	80.4*	13.3	3.6
Cc1cc(C)nc(N2CCC(C(=O)Nc3ccc(C(C)(C)C)cc3)CC2)n1	5.2	/	24.5	/	/	/
CC1(C)CC(=O)C2=C(C1)OC1=C(C(=O)CC(C)(C)C1)C2c1ccc(O)cc1O	98.2*	41.4	-38.8	31.4	11.2	14.0
CCc1cc(CNC(=O)c2ccc(OC3CCN(C(C)=O)CC3)c(OC)c2)on1	/	3.8	/	67.0*	-3.1	/
CCOC(=O)c1c(-c2ccc(C)c(C)c2)csc1NC(=O)C1CC=CCC1C(=O)O (stereo not drawn)	/	-27.5	0.4	-2.6	1.7	-1.1
Cc1nn(CC(=O)Nc2cccnc2)c(=O)c2ccccc12	7.0	-12.3	44.7	63.2*	-12.0	-0.8
Oc1cc2ccccc2cc1-c1n[nH]c(=S)o1	5.7	-1.7	5.1	95.5*	3.9	-0.2
Cc1ccc(C)c(NC(=O)CSc2nnc3c(n2)[nH]c2ccc(C)cc23)c1	8.7	/	-54.5	/	/	/
Clc1ccccc1N=Nc1ccccn1	/	90.6*	/	/	3.9	/
Cn1ccnc1SCC(=O)c1cc2ccccc2o1	5.2	21.9	3.4	91.4*	-3.1	-9.5
NC(=S)C1COc2ccccc2O1 (stereo not drawn)	6.2	-0.5	32.9	10.6	-1.7	-6.5
c1ccc(OCc2nnc3sc(C4COc5ccccc5O4)nn23)cc1 (stereo not drawn)	6.1	55.8	-6.5	80.3*	-3.8	-7.1
COc1ccc(C2(NCc3cn[nH]c3-c3cccc(OC)c3)CC2)cc1	4.2	/	-54.6	/	/	/
N#Cc1sc2nc3c(c(-c4ccco4)c2c1N)CCCC3	/	2.5	57.7	80.8*	4.4	-0.6
SMILES	PGE2 EP2 inh	PfGluPho inh	EP2 mod	PHOSPHO1 block	HKDC1 inh	Tb hexokinase
CCOc1cc(CNc2ccccc2SC)ccc1O	1.0	/	27.5	-35.8	/	-6.0
CCCOC(=O)CN1C(=O)c2ccc(C(=O)OCCC)cc2C1=O	-2.5	-12.7	11.7	20.7	-5.2	-8.6
Cc1ccc(NCc2nnc(SCC(=O)O)n2-c2ccc(C)cc2)cc1	2.2	-8.7	15.4	67.0*	10.8	11.2
CCCCOC(=O)CN1C(=O)c2ccc(C(=O)OCCCC)cc2C1=O	9.4	-0.9	62.9*	-0.5	5.5	3.7
COc1ccc([N+](=O)[O-])cc1NCc1ccccc1C	3.4	11.6	36.3	60.5*	3.9	2.1
COc1ccc(Cl)cc1NC(=O)CSc1nnc(-c2cccc(C)c2)o1	12.8	/	-46.7	/	/	/
Cc1cc2oc(=O)cc(CN3CCCCC3)c2cc1O	/	-9.9	/	60.8*	-0.9	/
